pIC50: −log10 of the molar value. One block for each compound: values may come before it. Active and inactive are the calls of the source. The calls are words filed in the database; no cut-off is given here.
Tests used:
[1] = molecular target: Beta-1 adrenergic receptor (Rattus norvegicus, UniProt P18090); assay: Binding affinity against beta-1 adrenergic receptor in rat brain using [3H]DHA; type: tissue-based
Summary of the method: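 β1 sites in rat cerebral cortex membranes (male Long-Evans, 150–250 g) with [3H]dihydroalprenolol at 0.5 nM final. (-)-Alprenolol at 1 μM final defined the reference. IC50 from four or five concentrations by nonlinear curve fit.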

[2] = tested on: Canis familiaris; assay: Emesis test in dogs was determined when dose administered per orally; type: functional; settings: Canis lupus familiaris, po; read-out: MED
Summary of the method: (§1)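 Fasted dogs (7–12 kg), normally three per dose, were dosed orally and observed hourly for up to 6 h for emesis and other autonomic or behavioural signs. The minimal effective dose was the lowest dose producing emesis in any animal.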

[3] = tested on: Rattus norvegicus; assay: Compound was tested for its effect on norepinephrine turnover in rat at dose of 64 mg/kg ip; type: functional; settings: route intraperitoneal
Summary of the method: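 Rats were given compound or vehicle ip 30 min before α-methyl-p-tyrosine (250 mg/kg ip) and killed 4 h later. Brain NE and DA were measured spectrofluorometrically, with at least five determinations per value, and expressed as % of vehicle-treated levels ± SEM.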

[4] = tested on: Rattus norvegicus; assay: Inhibition of conditional avoid in rats after peroral administration; type: functional; settings: po
Summary of the method: (§2)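 Fasted male Wistar rats (150–250 g) were trained to jump to a platform at a buzzer to avoid grid shock (1.1 mA/s). After oral dosing they were tested every 20 min for 6 h over 19 trials, 10 rats per dose, each rat used once. Peak effect was the mean of the four consecutive trials with the largest effect, computed from response latency. ED50 read graphically from at least three doses.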

[5] = tested on: Rattus norvegicus; assay: Suppression of conditional avoidance after peroral administration; type: functional; settings: po; summary of the method: as §2
[6] = molecular target: T1, Serotonin 2 (5-HT2) receptor (Rattus norvegicus, UniProt P30994+P08909+P14842); assay: Binding affinity towards 5-hydroxytryptamine 2 receptor in rat brain using [3H]spiroperidol; type: tissue-based
Summary of the method: (§3)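 Serotonin-2 sites in rat cerebral cortex membranes (male Long-Evans, 150–250 g) with [3H]spiroperidol at 0.2 nM final. (+)-Butaclamol at 1.0 μM final was the reference. IC50 from four or five concentrations by nonlinear curve fitting.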

[7] = tested on: Mus musculus; assay: Effective dose required for inhibition of locomotion/ataxia in mice administered intraperitoneally; type: functional; settings: ip
Summary of the method: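 Male Swiss–Webster mice (20–30 g, unfasted), nine per dose in groups of three, dosed ip in 0.2% methocel (dose as parent compound) 1 h before testing. Ataxia was scored first on an inverted screen over 60 s as % of mice falling. […] ED50 from at least three doses.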

[8] = organism: Rattus norvegicus; assay: Compound was tested for its potential to produce clonic seizures in rats; + indicates compound is causing seizures; type: functional, organism-based
Summary of the method: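 Any sign of seizure marked the compound as seizure-causing; the outcome was not quantified.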

[9] = molecular target: T1, Serotonin 2 (5-HT2) receptor; assay: Binding affinity towards 5-hydroxytryptamine 2 receptor using [3H]- spiroperidol; type: protein assay; summary of the method: as §3
[10] = molecular target: T2, Adrenergic receptor alpha-1 (Rattus norvegicus, UniProt P15823+P23944+P43140); assay: Binding affinity against lpha-1 adrenergic receptor using [3H]- WB-4101; type: protein assay
T2 sequence (P15823 whole entry): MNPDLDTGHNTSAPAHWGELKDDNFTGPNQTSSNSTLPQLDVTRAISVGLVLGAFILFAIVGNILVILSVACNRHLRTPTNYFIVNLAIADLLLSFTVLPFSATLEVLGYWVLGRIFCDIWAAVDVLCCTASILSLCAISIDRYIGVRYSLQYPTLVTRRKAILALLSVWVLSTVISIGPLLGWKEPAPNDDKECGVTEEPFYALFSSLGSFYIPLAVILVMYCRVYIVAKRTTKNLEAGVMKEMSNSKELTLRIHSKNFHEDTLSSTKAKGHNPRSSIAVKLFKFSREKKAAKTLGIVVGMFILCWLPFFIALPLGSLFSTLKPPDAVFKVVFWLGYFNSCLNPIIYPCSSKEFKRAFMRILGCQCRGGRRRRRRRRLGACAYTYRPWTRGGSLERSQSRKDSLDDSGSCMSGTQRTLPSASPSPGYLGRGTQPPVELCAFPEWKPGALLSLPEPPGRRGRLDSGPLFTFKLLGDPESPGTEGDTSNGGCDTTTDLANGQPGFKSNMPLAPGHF
T2 sequence (P23944 whole entry): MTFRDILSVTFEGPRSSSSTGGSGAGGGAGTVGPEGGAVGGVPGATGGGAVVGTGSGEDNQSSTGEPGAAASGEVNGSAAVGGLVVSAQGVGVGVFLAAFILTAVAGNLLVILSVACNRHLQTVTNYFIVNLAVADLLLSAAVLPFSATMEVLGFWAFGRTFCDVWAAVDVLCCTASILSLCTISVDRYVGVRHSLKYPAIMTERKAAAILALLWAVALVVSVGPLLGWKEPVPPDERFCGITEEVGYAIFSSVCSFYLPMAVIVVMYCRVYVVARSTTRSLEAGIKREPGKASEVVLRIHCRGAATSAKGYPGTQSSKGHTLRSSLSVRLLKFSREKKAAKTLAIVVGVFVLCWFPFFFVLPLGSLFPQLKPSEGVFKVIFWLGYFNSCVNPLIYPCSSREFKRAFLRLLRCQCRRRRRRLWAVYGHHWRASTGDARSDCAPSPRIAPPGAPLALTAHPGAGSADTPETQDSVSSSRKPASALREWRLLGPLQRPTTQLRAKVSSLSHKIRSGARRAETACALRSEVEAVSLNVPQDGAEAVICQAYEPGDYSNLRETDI
T2 sequence (P43140 whole entry): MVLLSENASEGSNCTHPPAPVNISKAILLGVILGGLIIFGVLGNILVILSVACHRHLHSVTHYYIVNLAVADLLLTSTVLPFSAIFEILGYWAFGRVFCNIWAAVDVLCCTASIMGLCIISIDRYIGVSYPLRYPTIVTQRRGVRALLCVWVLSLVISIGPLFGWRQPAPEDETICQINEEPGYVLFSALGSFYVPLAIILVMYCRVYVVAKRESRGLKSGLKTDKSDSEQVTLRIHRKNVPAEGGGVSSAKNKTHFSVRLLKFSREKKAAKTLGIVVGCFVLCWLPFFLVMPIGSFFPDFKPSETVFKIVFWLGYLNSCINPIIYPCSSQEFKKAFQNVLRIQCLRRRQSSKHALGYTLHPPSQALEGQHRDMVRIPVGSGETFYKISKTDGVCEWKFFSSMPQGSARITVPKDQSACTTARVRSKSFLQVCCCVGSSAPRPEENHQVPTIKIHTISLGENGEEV
Summary of the method: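 α1-Adrenergic binding in rat frontal cerebral cortex membranes (male Long-Evans, 150–250 g) with [3H]WB4101 at 0.5 nM final. (-)-Norepinephrine at 100 μM final was the reference standard. IC50 from four or five concentrations by nonlinear curve fitting.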

[11] = tested on: Canis familiaris; assay: Emesis test in dogs was determined when administered perorally; type: functional; settings: Canis lupus familiaris, po; read-out: MED; summary of the method: as §1
[12] = molecular target: Dopamine receptor; assay: Binding affinity against dopamine receptor using [3H]- haloperidol in rat brain; type: tissue-based
Summary of the method: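 Nonspecific binding defined with (+)-butaclamol at 0.1 μM final. IC50 fitted by nonlinear curve fit from four or five concentrations in triplicate.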

[13] = tested on: Rattus norvegicus; assay: Compound was tested for its affect on the accumulation of the dopamine metabolite homovanillic acid (HAV) in the rat striatum at 83 mg/kg dose after peroral administration; type: functional; settings: route oral
Summary of the method: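 Male Long–Evans rats were dosed orally and decapitated 2 h later. Striatal HVA was isolated on Sephadex G-10 and measured spectrofluorometrically, expressed as % control ± SEM.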

Chain of Beta-1 adrenergic receptor (P18090 whole entry): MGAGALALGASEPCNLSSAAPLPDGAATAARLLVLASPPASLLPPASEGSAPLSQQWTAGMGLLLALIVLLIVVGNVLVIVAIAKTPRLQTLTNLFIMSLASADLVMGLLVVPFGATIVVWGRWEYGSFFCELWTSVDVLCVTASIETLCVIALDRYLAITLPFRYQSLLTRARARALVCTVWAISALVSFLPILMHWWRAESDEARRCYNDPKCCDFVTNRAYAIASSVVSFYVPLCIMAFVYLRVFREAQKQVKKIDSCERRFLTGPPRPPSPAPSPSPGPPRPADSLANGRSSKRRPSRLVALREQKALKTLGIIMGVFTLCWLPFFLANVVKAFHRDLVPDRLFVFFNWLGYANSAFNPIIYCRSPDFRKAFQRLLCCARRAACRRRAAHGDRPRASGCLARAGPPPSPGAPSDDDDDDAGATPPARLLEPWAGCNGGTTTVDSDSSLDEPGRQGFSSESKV

pIC50 [1]: < 5.00 | IC50 [6]: > 10 µM
Structure (SMILES): Cc1nn(C)c(NC(=O)CNCCCN2CCCCC2C)c1C(=O)c1ccccc1F (stereo not drawn)
minimal effective dose [2]: 56 mg/kg | Control [3]: 102.8% | ED50 [4]: 43.5 mg/kg | ED50 [5]: 43 mg/kg

Structure (SMILES): Cc1nn(C)c(N)c1C(=O)c1ccccc1F
ED50 [7]: 8 mg/kg | Clonic seizures [8]: Active

IC50 [9]: > 10 µM | IC50 [10]: > 10 µM | IC50 [12]: > 10 µM
Structure (SMILES): CCN(CC)CC(=O)Nc1c(C(=O)c2ccccc2F)c(C)nn1C
minimal effective dose [11]: 56 mg/kg | Control [13]: 102.1%
